Data published in ChEMBL document CHEMBL1141651, “Discovery of a potent, selective, and orally active proteasome inhibitor for the treatment of cancer” (J Med Chem, 2008).
pEC50, pIC50: −log10 of the molar value.

Legend:
[1] = Inhibition of chymotrypsin-like activity of human erythrocyte 20S proteasome
Outline: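 Isolated 20S proteasome purified from human erythrocytes was tested in a fluorimetric kinetic assay of chymotrypsin-like activity. Potency is reported as IC50.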

[2] = Inhibition of bovine alpha chymotrypsin; design: species or system Bos taurus
[3] = Inhibition of chymotrypsin-like activity of human 20S proteasome in Molt4 cells; type: cell-based; conditions: molt-4
Outline: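 Intact human leukemia Molt-4 cells were given the cell-permeable fluorogenic chymotrypsin-like substrate MeOSuc-FLF-AFC, so the read-out also reflects inhibitor cell permeability. Potency is reported as EC50.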

[4] = system: A2780; experiment: Cytotoxicity against human A2780 cells; type: functional, cell-based
Outline: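 Antiproliferative activity was measured in A2780 ovarian carcinoma cells with a standard colorimetric assay of cell proliferation and viability. Results are expressed as IC50.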

Row | Structure (SMILES) | pIC50 [1] | pIC50 [2] | pEC50 [3] | pIC50 [4]
1 | CC(C)C[C@H](NC(=O)[C@@H](NC(=O)c1cncc(-c2ccccc2)n1)[C@@H](C)O)B(O)O | 8.64 | 6.55 | 7.57 | 8.01
2 | CC(C)C[C@H](NC(=O)[C@@H](NC(=O)c1cccc(-c2ccccc2)c1)[C@@H](C)O)B(O)O | 9.10 | 6.05 | 7.77 | 8.32
3 | CC(C)C[C@H](NC(=O)[C@@H](NC(=O)c1csc(-c2ccccc2)n1)[C@@H](C)O)B(O)O | 8.34 | 6.23 | 7.80 | 7.55
4 | CC(C)C[C@H](NC(=O)[C@@H](NC(=O)c1ccc2ccccc2c1)[C@@H](C)O)B(O)O | 8.80 | 6.30 | 7.57 | 8.28
5 | CC(C)C[C@H](NC(=O)[C@@H](NC(=O)c1ccc2ccccc2n1)[C@@H](C)O)B(O)O | 8.17 | 5.89 | 7.49 | 7.68
6 | CC(C)C[C@H](NC(=O)[C@@H](NC(=O)c1ncccc1-c1ccccc1)[C@@H](C)O)B(O)O | 8.06 | 6.34 | 4.89 | –
